UCH37 inh: human UCH37 deubiquitinating enzyme inhibition; purified proteasome/UCH37, Ub-AMC cleavage fluorescence; inhibition, % (test concentration not listed); 330,000 tested, 0.33% active; AID 588478;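 active means mean inhibition over replicate wells above about 20%, limit read from the data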;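 further: 0% = compound-free wells with enzyme and 100% = wells lacking proteasome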
Target sequence (Q9Y5K5 whole entry, looked up): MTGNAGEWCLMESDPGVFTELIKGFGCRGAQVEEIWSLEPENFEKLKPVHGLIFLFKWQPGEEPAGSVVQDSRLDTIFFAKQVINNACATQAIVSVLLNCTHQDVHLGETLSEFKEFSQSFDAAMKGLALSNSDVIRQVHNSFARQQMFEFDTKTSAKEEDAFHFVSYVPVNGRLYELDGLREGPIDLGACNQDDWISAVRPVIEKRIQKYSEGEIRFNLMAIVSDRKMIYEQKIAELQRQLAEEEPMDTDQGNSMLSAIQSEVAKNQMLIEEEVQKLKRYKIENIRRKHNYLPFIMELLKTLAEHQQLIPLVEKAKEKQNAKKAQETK
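Test system – human UCH37 enzyme supplied as purified proteasome complex · Incubation – 30 min preincubation with enzyme, 25 min cleavage at room temperature · Detection – AMC fluorescence from Ub-AMC cleavage, excitation 355 nm, emission 460 nm · Benchmarks – no-proteasome wells (full inhibition) and compound-free wells (no inhibition)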
CTSL1 counter: blocks F. hepatica cathepsin L1 in PFM18AAP counter-screen. recombinant F. hepatica cathepsin L1, Z-Leu-Arg-MCA fluorescence. inhibition, % at 5.96 µM. 300,000 tested, 0.49% active. AID 1906;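 active means inhibition above the mean of all tested compounds plus 3 SD, set per screening campaign, cut at about 17% in these data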;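 further: 0% = plate median of test compound wells and 100% = 1 µM Z-Phe-Ala-diazomethylketone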
Apaf1 inhib: blocks human Apaf-1 apoptosome activity; O14727; reconstituted apoptosome caspase-3 activity, DEVD-Rh110 fluorescence; inhibition, % at 20 µM; 330,000 tested, 0.71% active; active means inhibition of at least 40% at 20 µM;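 further: plate controls were DMSO wells for no effect and DEVD-CHO caspase inhibitor wells for full effect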
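Medium: Hepes buffer, pH 7.5 / System: biochemical Apaf-1 apoptosome reconstitution / Measured by: Rh110 fluorescence, excitation 480 nm, emission 540 nm / Times: compound with Apaf-1, dATP, procaspase-3 30 min, then 50 min reaction, room temperature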
GSTO1 counter: blocks human GSTO1 in RBBP9 counter-screen | inhibition, % at 5.96 µM | recombinant GSTO1, activity-based probe fluorescence polarization | AID 1974 | P78417 | 300,000 tested, 1.1% active;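 active means inhibition above the campaign mean inhibition plus 3 SD, cut at about 35% in these data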;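 further: 0% = GSTO1-1 with DMSO and 100% = wells lacking GSTO1-1 enzyme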
PAD4 FP inh: blocks human protein arginine deiminase 4. AID 485272. Q9UM07. 330,000 tested, 0.41% active. recombinant PAD4, RCA probe fluorescence polarization. inhibition, % at 6.36 µM;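 active means percent inhibition above a cutoff equal to the mean of all tested compounds plus 3 SD, cut at about 15% in these data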;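 further: 0% = PAD4 with RCA probe and DMSO and 100% = probe without PAD4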
PP5 primary: inhibitors of human protein phosphatase 5 (PP5) | P53041 | purified PP5c, OMFP substrate fluorescence | inhibition, % at 6.7 µM | 320,000 tested, 0.18% active;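 active means inhibition above the campaign's mean inhibition across all tested compounds plus 3 SD, cut at about 9.5% in these data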;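 further: 0% = DMSO only and 100% = 100 µM cantharidin control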
* hit, by the source's call; / = no result shown. An excerpt weighted towards active compounds, which were near 2% of everything screened.

SMILES	UCH37 inh	CTSL1 counter	Apaf1 inhib	GSTO1 counter	PAD4 FP inh	PP5 primary
CN(C)/C=C/C(=O)c1ccc(-n2cccc2)cc1	22*	-2	5	-4	-1	0
C(CCc1ccccc1)=NNc1nc2ccccc2[nH]1	0	/	/	/	/	/
CC(C)c1ccc(S(=O)(=O)/N=C2/C=C(Sc3ncn[nH]3)C(=O)c3ccccc32)cc1	/	101*	/	85*	38*	11*
COc1cc(C=NNC(=O)c2ccncc2)ccc1OC(=O)c1ccc([N+](=O)[O-])cc1	5	/	/	/	/	/
CC(=NNC(=O)c1cc([N+](=O)[O-])cc([N+](=O)[O-])c1)c1ccco1	1	/	/	/	/	/
CCNC(=O)CC1S/C(=N/N=C(C)c2ccccc2)NC1=O (configuration not stated)	5	/	/	/	/	/
COC(=O)C(C(C)=O)C1=CC(=NS(=O)(=O)c2ccc(C)cc2)c2ccccc2C1=O (configuration not stated)	0	/	/	/	/	/
O=C(OCc1cc(Cl)ccc1OC(F)F)c1ccc([N+](=O)[O-])o1	/	-8	66*	18	-12	3
Cc1ccc(Nc2nc(CSc3nnc(-c4cccnc4)n3-c3ccccc3C)cs2)cc1	4	47*	9	4	-1	1
CCOC(=O)C(C(=O)OCC)N(C#N)c1nc(N(C)C)nc(N(C)C)n1	3	65*	0	-2	0	-4
Cn1c(=O)n(C)c2cc(/C=N/NC(N)=S)ccc21	/	33*	-5	-16	-2	0
COc1ccc(NC(=O)N2CCCC(CCC(=O)N(C)CCc3ccccn3)C2)cc1 (configuration not stated)	1	70*	1	11	-5	4
CCCOc1ccc(-c2c(C(=O)NN=Cc3ccc(C)cc3)nnn2-c2nonc2N)cc1	2	/	/	/	/	/
CC(C)C(NC(=O)c1ccco1)C(=O)NCC(c1ccco1)N1CCCCC1 (configuration not stated)	-1	79*	-1	-2	1	-4
CN(C(=O)c1ccc(NC(=O)Cc2cccc(NC(=O)C3CCN(C(=O)C4CC4)CC3)c2)cc1)C1CC1	4	/	/	/	/	/
O=C1C2C3C=CC(C3)C2C(=O)N1CNc1ccc(O)cc1 (configuration not stated)	/	71*	94*	93*	33*	7
CC1(OC(=O)c2ccc(Cl)nc2)C(=O)C=C2C=C(C3CC3)OC=C2C1=O (configuration not stated)	/	-3	-7	24	14	0
C/C(=C\c1ccccc1)C1Nc2cccc3cccc(c23)N1	/	/	41*	/	-12	2
CC12OC1C1(O)CCCC1=CC2=O (configuration not stated)	/	2	-2	0	2	-1
C=CCN1CC(C)C(=NO)CC1C (configuration not stated)	-1	/	/	/	/	/
O=C(NCc1ccco1)C(Cc1ccccc1)N1C(=O)C2C3C=CC(C3)C2C1=O (configuration not stated)	6	20*	-8	3	5	3
CCN(CC(=O)Nc1ccccc1OC)C(=O)CN1C(=O)NC(C)(c2ccccc2)C1=O (configuration not stated)	0	/	49*	/	1	1
O=C(NN=Cc1c(O)ccc2ccccc12)c1cccc(C(F)(F)F)c1	3	/	/	/	/	/
CCc1n[nH]c(=S)n1N=Cc1ccc2c(c1)OCO2	3	/	/	/	/	/
CCN(CC)c1ccc(C=NNC(=O)c2ccc(Br)o2)cc1	-14	/	/	/	/	/
SMILES	UCH37 inh	CTSL1 counter	Apaf1 inhib	GSTO1 counter	PAD4 FP inh	PP5 primary
CC(=NNc1ncc(Cl)cc1Cl)c1ccc2c(c1)OCO2	1	/	/	/	/	/
O=C(Nc1ccc(Br)cn1)C1CCCN1S(=O)(=O)c1ccccc1 (configuration not stated)	30*	2	-1	7	2	0
O=C(O)c1ccc(Nc2ccc([N+](=O)[O-])c3nonc23)cc1	24*	/	4	/	/	/
Cc1nc2ccc(C(=O)OCc3ccccc3Br)cc2nc1C	2	19*	14	8	-2	1
Cc1cc(=O)oc2cc(OCCSCCN3CCCC3)ccc12	-23	-5	-3	11	1	0
c1coc(C2Nc3cccc4cccc(c34)N2)c1	/	0	31	50*	-3	0
CCCC[n+]1c(C)sc2cc(OC)ccc21	-1	-2	0	1	14	-3
